Calls of active or inactive are those of the source.
Experiments:
HepG2 = test: Cytotoxicity against human HepG2 cells after 24 hrs by CellTiter assay; format: cell-based; conditions: HepG2, 24 h
Procedure, shortened: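 HepG2 cells (passage 27–33) in MEM with 10% FBS, L-glutamine and NEAA, seeded at 1×10^4 per well. Treated next day with compounds at 0.1–100 µM (or 0.1–25 µmol/L), triplicates, <1% DMSO, for 24 h at 37 °C, 5% CO2. MTS reagent added for 2 h, absorbance read at 490 nm. IC50 taken against untreated (100%) and 10% DMSO (0%) controls.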

Trichosporon asahii [1] = test: Antifungal activity against Trichosporon asahii 1188 after 48 hrs by broth microdilution method; format: functional; conditions: Trichosporon asahii, 1188, 48 h
Procedure, shortened: (§1)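 Broth microdilution in RPMI 1640 with glutamine, fluconazole as reference. For yeasts, MIC is ≥80% growth reduction (IC80) versus control. For filamentous fungi, the value is expressed as IC50. Readings at 24 and 48 h.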

Candida tropicalis = test: Antifungal activity against Candida tropicalis 156 at 500 micromol/L after 24 to 48 hrs by broth microdilution method; format: functional, organism-based; procedure, shortened: as §1
Trichosporon asahii [2] = test: Antifungal activity against Trichosporon asahii 1188 after 24 hrs by broth microdilution method; format: functional; conditions: Trichosporon asahii, 1188, 24 h; procedure, shortened: as §1
[3] = tested on: Trichophyton mentagrophytes; test: Antifungal activity against Trichophyton mentagrophytes 445 after 120 hrs by broth microdilution method; format: functional; conditions: Trichophyton mentagrophytes, 445, 120 h
Procedure, shortened: (§2)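 Filamentous dermatophyte tested by broth microdilution in RPMI 1640 with glutamine, fluconazole as reference. Value expressed as IC50 relative to growth control. Read at 72 and 120 h.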

Mycobacterium kansasii [4] = test: Antimycobacterial activity against Mycobacterium kansasii 6509/96 after 7 days; format: functional; conditions: 6509/96, 168 h
Procedure, shortened: (§3)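 Micromethod MIC in Šula's semisynthetic medium at 37 °C. Compounds added in DMSO at 1000 down to 0.032 µmol/L. Isoniazid standard in sterile water at 0.5–250 µmol/L. Inocula: H37Rv 10^3, M. avium 10^5, M. kansasii 10^4. Read at 14 and 21 d, plus 7 d for M. kansasii.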

Mycobacterium kansasii [5] = test: Antimycobacterial activity against Mycobacterium kansasii My 235/80 after 14 days; format: functional; conditions: My 235/80, 336 h; procedure, shortened: as §3
Mycobacterium kansasii [6] = test: Antimycobacterial activity against Mycobacterium kansasii 6509/96 after 21 days; format: functional; conditions: 6509/96, 504 h; procedure, shortened: as §3
Aspergillus fumigatus [7] = test: Antifungal activity against Aspergillus fumigatus 231 after 24 hrs by broth microdilution method; format: functional; conditions: Aspergillus fumigatus, 231, 24 h; procedure, shortened: as §1
Staphylococcus aureus [8] = test: Antibacterial activity against methicillin-resistant Staphylococcus aureus H 5996/08 after 24 hrs by broth microdilution method; format: functional; conditions: H 5996/08, 24 h
Procedure, shortened: (§4)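 Broth microdilution in Mueller–Hinton broth, compounds dissolved in DMSO, tested over a dilution series from 500 downward. MIC taken as ≥95% growth reduction (IC95) versus drug-free control. Benzylpenicillin comparator. Readings at 24 and 48 h.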

Staphylococcus aureus [9] = test: Antibacterial activity against methicillin-resistant Staphylococcus aureus H 5996/08 after 48 hrs by broth microdilution method; format: functional; conditions: H 5996/08, 48 h; procedure, shortened: as §4
Mycobacterium kansasii [10] = test: Antimycobacterial activity against Mycobacterium kansasii My 235/80 after 21 days; format: functional; conditions: My 235/80, 504 h; procedure, shortened: as §3
[11] = tested on: Staphylococcus epidermidis; test: Antibacterial activity against Staphylococcus epidermidis H 6966/08 after 24 hrs by broth microdilution method; format: functional; conditions: H 6966/08, 24 h; procedure, shortened: as §4
Pseudomonas aeruginosa = test: Antibacterial activity against Pseudomonas aeruginosa CCM 1961 at 500 micromol/L after 24 to 48 hrs by broth microdilution method; format: functional, organism-based; procedure, shortened: as §4
Mycobacterium avium [12] = test: Antimycobacterial activity against isoniazid, rifampicin, ethambutol and ofloxacin-resistant Mycobacterium avium My 330/88 after 21 days; format: functional; conditions: My 330/88, 504 h; procedure, shortened: as §3
Lichtheimia corymbifera [13] = test: Antifungal activity against Absidia corymbifera 272 after 24 hrs by broth microdilution method; format: functional; conditions: Lichtheimia corymbifera, 272, 24 h; procedure, shortened: as §1
Mycobacterium kansasii [14] = test: Antimycobacterial activity against Mycobacterium kansasii My 235/80 after 7 days; format: functional; conditions: My 235/80, 168 h; procedure, shortened: as §3
[15] = tested on: Trichophyton mentagrophytes; test: Antifungal activity against Trichophyton mentagrophytes 445 after 72 hrs by broth microdilution method; format: functional; conditions: Trichophyton mentagrophytes, 445, 72 h; procedure, shortened: as §2
Staphylococcus aureus [16] = test: Antibacterial activity against Staphylococcus aureus CCM 4516/08 after 48 hrs by broth microdilution method; format: functional; conditions: CCM 4516/08, 48 h; procedure, shortened: as §4
Nakaseomyces glabratus = test: Antifungal activity against Candida glabrata 20/I at 500 micromol/L after 24 to 48 hrs by broth microdilution method; format: functional, organism-based; procedure, shortened: as §1
Enterococcus sp. = test: Antibacterial activity against Enterococcus sp. J 14365/08 at 500 micromol/L after 24 to 48 hrs by broth microdilution method; format: functional, organism-based; procedure, shortened: as §4
Staphylococcus aureus [17] = test: Antibacterial activity against Staphylococcus aureus CCM 4516/08 after 24 hrs by broth microdilution method; format: functional; conditions: CCM 4516/08, 24 h; procedure, shortened: as §4
Mycobacterium kansasii [18] = test: Antimycobacterial activity against Mycobacterium kansasii 6509/96 after 14 days; format: functional; conditions: 6509/96, 336 h; procedure, shortened: as §3
[19] = tested on: Mycobacterium tuberculosis; test: Antimycobacterial activity against Mycobacterium tuberculosis H37Rv My 331/88 after 14 days; format: functional; conditions: H37Rv My 331/88, 336 h; procedure, shortened: as §3
Candida albicans [20] = test: Antifungal activity against Candida albicans ATCC 44859 after 48 hrs by broth microdilution method; format: functional; conditions: ATCC 44859, 48 h; procedure, shortened: as §1
Candida albicans [21] = test: Antifungal activity against Candida albicans ATCC 44859 after 24 hrs by broth microdilution method; format: functional; conditions: ATCC 44859, 24 h; procedure, shortened: as §1
Mycobacterium avium [22] = test: Antimycobacterial activity against isoniazid, rifampicin, ethambutol and ofloxacin-resistant Mycobacterium avium My 330/88 after 14 days; format: functional; conditions: My 330/88, 336 h; procedure, shortened: as §3
Pichia kudriavzevii [23] = test: Antifungal activity against Candida krusei E28 after 48 hrs by broth microdilution method; format: functional; conditions: E28, 48 h; procedure, shortened: as §1
Klebsiella pneumoniae [24] = test: Antibacterial activity against Klebsiella pneumoniae D 11750/08 at 500 micromol/L after 24 to 48 hrs by broth microdilution method; format: functional, organism-based; procedure, shortened: as §4
Klebsiella pneumoniae [25] = test: Antibacterial activity against ESBL-positive Klebsiella pneumoniae J 14368/08 at 500 micromol/L after 24 to 48 hrs by broth microdilution method; format: functional, organism-based; procedure, shortened: as §4
Pichia kudriavzevii [26] = test: Antifungal activity against Candida krusei E28 after 24 hrs by broth microdilution method; format: functional; conditions: E28, 24 h; procedure, shortened: as §1
Lichtheimia corymbifera [27] = test: Antifungal activity against Absidia corymbifera 272 after 48 hrs by broth microdilution method; format: functional; conditions: Lichtheimia corymbifera, 272, 48 h; procedure, shortened: as §1
Aspergillus fumigatus [28] = test: Antifungal activity against Aspergillus fumigatus 231 after 48 hrs by broth microdilution method; format: functional; conditions: Aspergillus fumigatus, 231, 48 h; procedure, shortened: as §1
[29] = tested on: Staphylococcus epidermidis; test: Antibacterial activity against Staphylococcus epidermidis H 6966/08 after 48 hrs by broth microdilution method; format: functional; conditions: H 6966/08, 48 h; procedure, shortened: as §4
Escherichia coli = test: Antibacterial activity against Escherichia coli CCM 4517 at 500 micromol/L after 24 to 48 hrs by broth microdilution method; format: functional, organism-based; procedure, shortened: as §4
[30] = tested on: Mycobacterium tuberculosis; test: Antimycobacterial activity against Mycobacterium tuberculosis H37Rv My 331/88 after 21 days; format: functional; conditions: H37Rv My 331/88, 504 h; procedure, shortened: as §3

CCOP(=O)(OCC)Oc1cc(Cl)ccc1C(=O)Nc1ccc(Cl)cc1
8 µM: MIC (Mycobacterium kansasii [6]) | MIC (Mycobacterium kansasii [10]) | MIC (Mycobacterium avium [12]) | MIC (Mycobacterium kansasii [18]) | MIC (Mycobacterium avium [22])
inactive: Activity (Candida tropicalis) | Activity (Pseudomonas aeruginosa) | Activity (Nakaseomyces glabratus) | Activity (Enterococcus sp.) | Activity (Klebsiella pneumoniae [24]) | Activity (Klebsiella pneumoniae [25]) | Activity (Escherichia coli)
125 µM: MIC95 (Staphylococcus aureus [17])
250 µM: MIC95 [11] | MIC95 (Staphylococcus aureus [16])
4 µM: MIC (Mycobacterium kansasii [4]) | MIC (Mycobacterium kansasii [5]) | MIC (Mycobacterium kansasii [14]) | MIC [19] | MIC [30]
5.6 µM: IC50 (HepG2)
500 µM: MIC50 [3] | MIC95 (Staphylococcus aureus [8]) | MIC50 [15] | MIC95 [29]
> 500 µM: MIC80 (Trichosporon asahii [1]) | MIC80 (Trichosporon asahii [2]) | MIC50 (Aspergillus fumigatus [7]) | MIC95 (Staphylococcus aureus [9]) | MIC50 (Lichtheimia corymbifera [13]) | MIC80 (Candida albicans [20]) | MIC80 (Candida albicans [21]) | MIC80 (Pichia kudriavzevii [23]) | MIC80 (Pichia kudriavzevii [26]) | MIC50 (Lichtheimia corymbifera [27]) | MIC50 (Aspergillus fumigatus [28])
